Measured values taken from PubChem BioAssay.
Calls of active or inactive are those of the source.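 The calls were made as follows, unless noted: active = GFP response above 150% of the DMSO level; inconclusive = fewer than 70 events counted for a yeast strain; inactive = the rest.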

Legend:
[1] = RPL19A-GFP modulators, yeast TOR pathway, confirmation, cell-based, S. cerevisiae, flow cytometry, cherry picks, mother/daughter gates (AID 2270;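 active = GFP response below 50% of the DMSO control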); settings: S. cerevisiae RPL19A-GFP strain, 3 h, at 10 µM, stronger effect = lower value, 100 = same GFP as DMSO wells
[2] = LAP4-GFP expression modulators in yeast, confirmation, cell-based, cherry picks, flow cytometry, mother/daughter gates (AID 2271;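 active = GFP response above 150% of the DMSO control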;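 also: ratio of sample to DMSO plate mean so 100% equals DMSO level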); settings: S. cerevisiae LAP4-GFP strain, 3 h, at 10 µM, stronger effect = higher value, 100 means same as DMSO control
How it was run: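 System: Alexa 633-stained baker's yeast GFP-fusion strain; quantity: 0.2 OD600 cells; timing: compound exposure 3 h at 30 °C, end-over-end rotation; detection: HT flow cytometry, GFP fluorescence channel; measure: per-gate (all, mother, daughter) GFP response vs DMSO; control set: DMSO-only negative wells, rapamycin 400 ng/mL positive wells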

[3] = modulators of MEP2-GFP levels in yeast, confirmation, S. cerevisiae, flow cytometry GFP, cherry picks (AID 2272;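 active = GFP response above 150% of the DMSO control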;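 also: ratio of well signal to plate DMSO mean so 100% equals DMSO level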); settings: S. cerevisiae MEP2-GFP strain, 3 h, at 10 µM, stronger effect = higher value
[4] = AGP1-GFP expression modulators, hit retest, confirmation, cell-based, flow cytometry, S. cerevisiae, cherry picks (AID 2273);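 also: median GFP channel fluorescence over the whole cell population gate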; settings: S. cerevisiae AGP1-GFP strain, 3 h, at 10 µM
[5] = modulators of CIT2-GFP expression in yeast, confirmation, S. cerevisiae, GFP fusion, cherry picks, mother/daughter gates (AID 2274); settings: S. cerevisiae CIT2-GFP strain, flow cytometry, 3 h, at 10 µM, stronger effect = higher value
[6] = measured here: daughter cell gate
[7] = measured here: mother cell gate
[8] = measured here: daughter cell gate response
[9] = measured here: mother cell gate response

| Compound | GFP response vs DMSO [1] | GFP response vs DMSO [1, 6] | GFP response vs DMSO [1, 7] | GFP response relative to DMSO [2] | GFP response relative to DMSO [2, 8] | GFP response relative to DMSO [2, 9] | GFP response vs DMSO [3] | GFP response, % of DMSO [4] | GFP response, % of DMSO [5] | GFP response, % of DMSO [5, 6] | GFP response, % of DMSO [5, 7] |
| --- | --- | --- | --- | --- | --- | --- | --- | --- | --- | --- | --- |
| O=C(Nc1cccc(Cl)c1N1CCCC1)c1ccc([N+](=O)[O-])o1 | 99.2% (inactive) | 96.4% | 95.8% | 99.2% (inactive) | 92.8% | 96.1% | 100% (inactive) | 97.6% (inactive) | 99.7% (inactive) | 99.1% | 91.4% |
| OCc1ccccc1SSc1ccccc1CO | 101% (inactive) | 99.2% | 98.5% | 149% (inactive) | 137% | 156% | 100% (inactive) | 104% (inactive) | 103% (inactive) | 101% | 99.8% |
| CCOc1ccc(-c2noc(-c3ccncc3)n2)cc1OCC | 96.4% (inactive) | 93.7% | 95.7% | 106% (inactive) | 106% | 106% | 116% (inactive) | 98.8% (inactive) | 102% (inactive) | 103% | 99.3% |
| Cc1ccc(-c2csc(NC(=O)c3cccc([N+](=O)[O-])c3)n2)cc1 | 101% (inactive) | 98.1% | 97.5% | 97% (inactive) | 95.9% | 97.3% | 107% (inactive) | 99.6% (inactive) | 98.8% (inactive) | 97.4% | 93.2% |
| C/C(=N\NC(=O)c1cccc(Br)c1)c1ccccn1 | 108% (inactive) | 97.6% | 102% | 163% (active) | 149% | 166% | 122% (inactive) | 97.3% (inactive) | 108% (inactive) | 101% | 101% |
| COc1ccc(/C=C/C(=O)c2ccc(OC)cc2O)cc1 | 99.9% (inactive) | 100% | 99.3% | 98.8% (inactive) | 99.3% | 100% | 104% (inactive) | 100% (inactive) | 102% (inactive) | 102% | 100% |
| O=c1c(-c2ccc(Cl)cc2)[n+]([O-])c2ccccc2n1O | 103% (inactive) | 102% | 103% | 193% (active) | 141% | 177% | 112% (inactive) | 93% (inactive) | 92.1% (inactive) | 90.9% | 91% |
| Cc1cccc(N2C(=O)C(Cl)=C(Nc3c(C)n(C)n(-c4ccccc4)c3=O)C2=O)c1C | 102% (inactive) | 102% | 103% | 103% (inactive) | 104% | 104% | 104% (inactive) | 103% (inactive) | 99.3% (inactive) | 100% | 98% |
| Cc1ccc(S(=O)(=O)N2CC3CCC2C3)cc1 (centres undefined) | 101% (inactive) | 100% | 104% | 97.4% (inactive) | 97.2% | 99.3% | 97.8% (inactive) | 97.4% (inactive) | 112% (inactive) | 110% | 114% |
| COc1cc(NC(=O)c2cccs2)ccc1NC(=O)c1cc2ccccc2o1 | 97% (inactive) | 96.9% | 98.7% | 96.7% (inactive) | 99.2% | 95.1% | 100% (inactive) | 99.9% (inactive) | 101% (inactive) | 101% | 101% |
| COc1cccc(C(=O)Nc2ccc(NC(=O)c3cc4ccccc4o3)c(OC)c2)c1 | 100% (inactive) | 98.1% | 103% | 89% (inactive) | 92.5% | 89% | 102% (inactive) | 95% (inactive) | 108% (inactive) | 105% | 111% |
| CNC(=O)c1c(O)c2cccc3c2n(c1=O)CC3 | 102% (inactive) | 99.1% | 103% | 94.2% (inactive) | 90.7% | 94.6% | 97.5% (inactive) | 100% (inactive) | 93.5% (inactive) | 90.9% | 93.3% |
| COc1cccc(C(=O)N/N=C(\CC(C)C)c2ccccc2)c1 | 97.8% (inactive) | 97% | 97.7% | 100% (inactive) | 101% | 102% | 103% (inactive) | 98.4% (inactive) | 101% (inactive) | 103% | 103% |
| CCc1noc(C)c1C(=O)Nc1nc(-c2ccc(Cl)cc2Cl)cs1 | 95.6% (inactive) | 95.6% | 94% | 97.7% (inactive) | 96% | 97.4% | 103% (inactive) | 96.1% (inactive) | 94.4% (inactive) | 97.6% | 93.8% |
| COc1ccc(OC)c(/C=C/C(=O)c2ccc(Cl)cc2)c1 | 92.2% (inactive) | 91.9% | 92% | 104% (inactive) | 97.6% | 105% | 96.2% (inactive) | 98.5% (inactive) | 101% (inactive) | 101% | 101% |
| CCN(CC)N=Nc1[nH]nc2nc(C)cc(C)c12 | 127% (inactive) | 103% | 118% | 120% (inactive) | 102% | 116% | 137% (inactive) | 120% (inactive) | 133% (inactive) | 123% | 134% |
| CCN(CC)c1ccc(/C=C/c2ccc3ccc(OC)cc3[n+]2CC)cc1 | 102% (inactive) | 101% | 101% | 117% (inactive) | 113% | 119% | 133% (inactive) | 98.9% (inactive) | 107% (inactive) | 110% | 104% |

| Compound | GFP response vs DMSO [1] | GFP response vs DMSO [1, 6] | GFP response vs DMSO [1, 7] | GFP response relative to DMSO [2] | GFP response relative to DMSO [2, 8] | GFP response relative to DMSO [2, 9] | GFP response vs DMSO [3] | GFP response, % of DMSO [4] | GFP response, % of DMSO [5] | GFP response, % of DMSO [5, 6] | GFP response, % of DMSO [5, 7] |
| --- | --- | --- | --- | --- | --- | --- | --- | --- | --- | --- | --- |
| Nc1cccnc1S(=O)(=O)c1ccccc1 | 98.8% (inactive) | 97.8% | 100% | 93.8% (inactive) | 94.1% | 95.2% | 100% (inactive) | 98.5% (inactive) | 99.1% (inactive) | 99.7% | 97.7% |
| Cc1cccc(C)c1NC(=O)c1nc(S(=O)(=O)Cc2ccccc2)ncc1Cl | 97.1% (inactive) | 96.4% | 95.8% | 102% (inactive) | 101% | 101% | 101% (inactive) | 102% (inactive) | 94.4% (inactive) | 92.3% | 93.8% |
| CCOc1c(Br)ccc2c1sc1nc[nH]c(=O)c12 | 101% (inactive) | 99.8% | 100% | 105% (inactive) | 99% | 108% | 103% (inactive) | 99.1% (inactive) | 100% (inactive) | 97.6% | 100% |
| Cc1cc(S(=O)(=O)ON2C(=O)c3ccccc3C2=O)ccc1F | 78.2% (inactive) | 84.3% | 66.6% | 153% (active) | 153% | 160% | 108% (inactive) | 105% (inactive) | 120% (inactive) | 84.1% | 98.7% |
| O=c1oc(/C=C/c2ccc([N+](=O)[O-])s2)nc2ccccc12 | 112% (inactive) | 113% | 108% | 184% (active) | 180% | 189% | 267% (active) | 107% (inactive) | 183% (active) | 180% | 181% |
| O=C(c1ccccc1)c1ccccc1N1C(=O)C=CC1=O | 90.5% (inactive) | 61.6% | 81.2% | 266% (active) | 156% | 263% | 156% (inactive) | 129% (inactive) | 86% (inactive) | 95.2% | 71.8% |
| CCCCOc1c(Br)cc(/C=C2\N=C(C)OC2=O)cc1OCC | 97.8% (inactive) | 98.4% | 97.7% | 106% (inactive) | 102% | 106% | 100% (inactive) | 101% (inactive) | 98.3% (inactive) | 99.1% | 98.5% |
| NS(=O)(=O)c1ccc(S(=O)(=O)c2ccccc2)nc1 | 98.2% (inactive) | 99.1% | 96.9% | 97.9% (inactive) | 97.6% | 97.2% | 102% (inactive) | 95.6% (inactive) | 103% (inactive) | 105% | 102% |
| CCNC(=O)/C(C#N)=C/c1c(N2CCOCC2)nc2ccccn2c1=O | 96.9% (inactive) | 99.3% | 95.4% | 102% (inactive) | 101% | 104% | 103% (inactive) | 102% (inactive) | 100% (inactive) | 101% | 99.3% |
| COc1cc(NC(=O)c2cccc(C)c2)ccc1NC(=O)c1cc2ccccc2o1 | 102% (inactive) | 103% | 102% | 103% (inactive) | 102% | 103% | 99% (inactive) | 104% (inactive) | 103% (inactive) | 106% | 103% |
| CCCc1[nH]nc2c1C(c1ccc(Br)s1)C(C#N)=C(N)O2 (centres undefined) | 96.2% (inactive) | 96.7% | 95.4% | 137% (inactive) | 136% | 137% | 122% (inactive) | 105% (inactive) | 101% (inactive) | 101% | 102% |
| O=C(OCC(=O)N1CCN(C(=O)c2ccco2)CC1)c1cc(-c2ccccc2)nc2ccccc12 | 76.3% (inactive) | 66.6% | 70.5% | 161% (active) | 117% | 153% | 130% (inactive) | 136% (inactive) | 134% (inactive) | 114% | 130% |
| CCCC(=O)c1ccc(N2CCN(C(=O)c3ccc(Br)cc3)CC2)c(F)c1 | 101% (inactive) | 95.9% | 94% | 102% (inactive) | 99.2% | 99.3% | 102% (inactive) | 100% (inactive) | 105% (inactive) | 105% | 99.7% |
| CCOC(=O)/C(=C\c1cn(C)c2ccccc12)[N+](=O)[O-] | 98.2% (inactive) | 93.4% | 93.6% | 204% (active) | 163% | 202% | 111% (inactive) | 84.2% (inactive) | 86.9% (inactive) | 88.1% | 76% |
| COc1ccc(/C=N/c2c(-c3ccco3)nc3ccccn23)cc1OC | 97.8% (inactive) | 98.5% | 98.6% | 95.3% (inactive) | 96.5% | 93.6% | 102% (inactive) | 98.9% (inactive) | 101% (inactive) | 100% | 100% |
| Cc1ccc(N2C(=O)C(Cl)=C(NCc3ccccc3)C2=O)c(C)c1 | 96.2% (inactive) | 95.2% | 97% | 106% (inactive) | 104% | 107% | 101% (inactive) | 100% (inactive) | 94.4% (inactive) | 95.6% | 94.4% |
| CC(C(=O)NCCc1ccc(F)cc1)N1CCN(Cc2ccccc2)CC1 (centres undefined) | 96.5% (inactive) | 97% | 96.8% | 98.7% (inactive) | 100% | 101% | 102% (inactive) | 98.5% (inactive) | 95.2% (inactive) | 96.5% | 95.5% |
